These results are taken from ChEMBL document CHEMBL1122551, “Bis(m-nitrophenyl) and bis(p-nitrophenyl) esters and the phosphorodiamidate of thymidine 5'-phosphate as potential sources of intracellular thymidine 5'-phosphate in mouse cells in culture” (J Med Chem, 1984).

Each structure is given as a SMILES string.

Data set [1] can be described thus: Time for hydrolysis of half the starting material was studied at a temperature of 27 degrees celsius and aqueous 50 mM phosphate + 10 % p-dioxane (pH 7.6) as medium. The data set is classed as ADME. As to conditions: phosphate buffer with 10% p-dioxane. The procedure, abridged:
(§1)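 Hydrolysis in aqueous 50 mM potassium phosphate, pH 7.6, starting at 0.05 mM substrate. Nitrophenol release was followed spectrophotometrically at 400 nm. Half-life is the time for hydrolysis of half the starting material.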

Data set [2] is described as follows: Time for hydrolysis of half the starting material was studied at a temperature of 23 degrees celsius and aqueous 50 mM phosphate + 10 % p-dioxane (pH 7.6) as medium. The format is ADME, Rattus norvegicus. As to conditions: phosphate buffer with 10% p-dioxane. In short, it runs like this: as §1
Data set [3] concerns LM. The data set is described as follows: Rate of incorporation of [3H]- into DNA fraction of mouse LM(TK-) cells after 19h of pre-incubation, expressed as cpm 1/(10e6 cells) 1/h. The data set is classed as functional. In short, it runs like this: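 LM(TK-) thymidine-kinase-deficient mouse fibroblasts in DMEM with 10% FBS at 37 °C in 5% CO2. Cells were exposed to [methyl-3H]-labeled compound at 0.9 μM and 1 μCi/mL (0.5% EtOH) for 19 h. Acid-insoluble 3H was counted on CCl3CO2H-washed filters. Rate was expressed per 10^6 cells per hour, using Coulter counts.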

Data set [4] is described as follows: Time for hydrolysis of half the starting material was studied at a temperature of 37 degrees celsius and aqueous 50 mM phosphate (pH 6) as medium. The data set is classed as ADME. As to conditions: phosphate buffer. In short, it runs like this:
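Stability in 50 mM potassium phosphate at pH 7.6 or 6.0, 37 °C, followed by paper electrophoresis for up to 72 h. Half-life is the time for hydrolysis of half the starting material.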

Data set [5] is described as follows: Time for hydrolysis of half the starting material was studied at a temperature of 37 degrees celsius and aqueous 50 mM phosphate + 10 % p-dioxane (pH 7.6) as medium(d=no hydrolysis after 72 h). As to conditions: phosphate buffer with 10% p-dioxane. The format is ADME.
Data set [6] is described as follows: Time for hydrolysis of half the starting material was studied at a temperature of 27 degrees celsius and aqueous 50 mM phosphate (pH 7.6) as medium. The data set is classed as ADME. As to conditions: phosphate buffer. The procedure, abridged: as §1
The test system of data set [7] is LM. The experiment in a line: Rate of incorporation of [3H]-into DNA fraction of mouse LM(TK-) cells after 2 hr of pre-incubation, expressed as cpm 1/(10e6 cells) 1/h. The data set is classed as functional. In short, it runs like this: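 LM(TK⁻) mouse L fibroblasts (thymidine-kinase deficient) in DMEM with 10% FBS, 37 °C, 5% CO2. Seeded in 6-cm dishes and grown overnight. Medium replaced with 0.017 μM [1',2',5-³H]-2'-deoxycytidine at 1 μCi/mL, 0.5% EtOH, for 2 h. Cells trypsinized, filter-collected, washed with 5% CCl3CO2H and 70% ethanol, then scintillation-counted. Zero-time blanks taken; cells per dish counted by Coulter.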

By half-life is commonly meant how long it takes for the measured level to halve. For the compound `CCOP(=O)(Oc1ccc([N+](=O)[O-])cc1)Oc1ccc([N+](=O)[O-])cc1`, the half-life in data set [1] was 2 h. On to `Cc1cn([C@H]2C[C@H](O)[C@@H](COP(=O)(Oc3cccc([N+](=O)[O-])c3)Oc3cccc([N+](=O)[O-])c3)O2)c(=O)[nH]c1=O`, for which the half-life in data set [2] is 4.75 h. For the same compound, in the data set on LM [3], the Activity is given as 18.1.

Take `Cc1cn([C@H]2C[C@H](O)[C@@H](COP(N)(N)=O)O2)c(=O)[nH]c1=O`: the half-life in data set [4] and in data set [5] was over 72 h throughout. For the compound `Cc1cn([C@H]2C[C@H](O)[C@@H](COP(=O)(Oc3ccc([N+](=O)[O-])cc3)Oc3ccc([N+](=O)[O-])cc3)O2)c(=O)[nH]c1=O`, the half-life was 0.83 h in data set [6] and 0.58 h in data set [1]. For `Cc1cn([C@H]2C[C@H](O)[C@@H](COP(=O)(O)Oc3cccc([N+](=O)[O-])c3)O2)c(=O)[nH]c1=O`, the Activity in the data set on LM [3] is reported as 37.6. As for `Nc1ccn([C@H]2C[C@H](O)[C@@H](CO)O2)c(=O)n1` [DOXECITINE], the Activity in the data set on LM [7] came out at 21960.

In the data set with LM [3], `Cc1cn([C@H]2C[C@H](O)[C@@H](CO)O2)c(=O)[nH]c1=O` [DOXRIBTIMINE] had an Activity of 53.
